Experimental data as given in ChEMBL document CHEMBL3259569 (J Med Chem, 2014).
Calls of active or inactive are those of the source. No cut-off for these calls is given here.

Assays:
[1] = biological target: Histone deacetylase; assay: Inhibition of HDAC in human HeLa cell nuclear extract using Boc-Lys(Ac)-AMC as substrate after 30 mins by fluorimetric analysis; type: protein assay
[2] = system: KB; assay: Cytotoxicity against human KB cells by MTT assay; type: functional, cell-based
[3] = Cytotoxicity against human H460 cells by MTT assay; type: functional, cell-based; details: NCI-H460
Method in brief: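 Antiproliferative IC50 in H460 cells; mean ± SD of at least three independent experiments.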

[4] = system: PC-3; assay: Cytotoxicity against human PC3 cells by MTT assay; type: functional, cell-based
[5] = system: HCT-116; assay: Cytotoxicity against human HCT116 cells by MTT assay; type: functional, cell-based
[6] = biological target: Histone deacetylase 1 (Homo sapiens, UniProt Q13547); assay: Inhibition of HDAC1 (unknown origin) using RHKK(Ac) (379 to 382) p53 peptide as substrate by fluorescence assay
[7] = biological target: T1, Protein deacetylase HDAC6 (Homo sapiens, UniProt Q9UBN7); assay: Inhibition of HDAC6 (unknown origin) using RHKK(Ac) (379 to 382) p53 peptide as substrate by fluorescence assay
T1 sequence (Q9UBN7 whole entry): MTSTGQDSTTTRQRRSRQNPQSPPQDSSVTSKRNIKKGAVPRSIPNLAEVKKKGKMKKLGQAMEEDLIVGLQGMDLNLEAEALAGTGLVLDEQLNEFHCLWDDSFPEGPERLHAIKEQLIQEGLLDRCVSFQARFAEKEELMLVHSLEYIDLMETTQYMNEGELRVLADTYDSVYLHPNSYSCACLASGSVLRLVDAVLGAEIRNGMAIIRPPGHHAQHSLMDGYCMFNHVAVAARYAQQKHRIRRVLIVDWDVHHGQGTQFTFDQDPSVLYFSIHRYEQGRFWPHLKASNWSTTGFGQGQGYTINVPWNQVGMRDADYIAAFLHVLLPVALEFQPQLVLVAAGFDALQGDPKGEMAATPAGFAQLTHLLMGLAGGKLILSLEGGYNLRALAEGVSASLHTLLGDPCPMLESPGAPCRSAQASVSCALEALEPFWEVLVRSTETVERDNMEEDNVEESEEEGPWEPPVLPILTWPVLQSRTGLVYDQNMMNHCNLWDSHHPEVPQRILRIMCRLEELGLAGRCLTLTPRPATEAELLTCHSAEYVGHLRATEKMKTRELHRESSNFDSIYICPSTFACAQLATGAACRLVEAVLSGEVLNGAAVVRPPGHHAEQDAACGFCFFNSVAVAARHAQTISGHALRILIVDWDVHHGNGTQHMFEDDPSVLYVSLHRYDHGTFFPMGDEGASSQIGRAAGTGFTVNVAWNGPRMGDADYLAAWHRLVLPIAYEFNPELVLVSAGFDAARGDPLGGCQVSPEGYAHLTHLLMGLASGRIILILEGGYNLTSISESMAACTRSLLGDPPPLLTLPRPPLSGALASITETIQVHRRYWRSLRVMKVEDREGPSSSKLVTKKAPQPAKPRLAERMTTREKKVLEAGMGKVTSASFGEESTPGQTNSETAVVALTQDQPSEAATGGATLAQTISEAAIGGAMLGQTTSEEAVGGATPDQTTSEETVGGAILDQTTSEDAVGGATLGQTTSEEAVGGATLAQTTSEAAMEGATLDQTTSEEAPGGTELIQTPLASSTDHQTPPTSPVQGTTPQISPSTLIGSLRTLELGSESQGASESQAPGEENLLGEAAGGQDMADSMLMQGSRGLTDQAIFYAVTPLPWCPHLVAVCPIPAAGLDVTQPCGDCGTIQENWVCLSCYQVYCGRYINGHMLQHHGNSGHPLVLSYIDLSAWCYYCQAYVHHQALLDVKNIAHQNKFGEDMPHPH

[8] = system: HCT-116; assay: Induction of apoptosis in human HCT116 cells assessed as increase in p53 protein level at 0.1 to 3 uM after 24 hrs by immunoblotting analysis; type: functional, cell-based
[9] = system: HCT-116; assay: Induction of apoptosis in human HCT116 cells assessed as accumulation at sub-G1 phase after 24 hrs by propidium iodide staining-based flow cytometric analysis; type: functional, cell-based
Method in brief: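 HCT116 cells treated with indicated concentrations for 24 h; DNA content analyzed by flow cytometry for cell cycle distribution and sub-G1 fraction; means of at least three independent experiments.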

[10] = system: HCT-116; assay: Induction of apoptosis in human HCT116 cells assessed as accumulation at sub-G1 phase at 1 uM by propidium iodide staining-based flow cytometric analysis; type: functional, cell-based; details: TDE = time-dependent effect
Method in brief: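 HCT116 cells exposed to 1 μM compound for varying time intervals; sub-G1 population quantified by flow cytometry.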

[11] = Oral bioavailability in ICR mouse at 10 mg/kg by LC-MS/MS analysis; type: ADME, organism-based; details: in vivo
[12] = system: A549; assay: Cytotoxicity against human A549 cells by MTT assay; type: functional, cell-based

Sequence of Histone deacetylase 1 (Q13547 whole entry): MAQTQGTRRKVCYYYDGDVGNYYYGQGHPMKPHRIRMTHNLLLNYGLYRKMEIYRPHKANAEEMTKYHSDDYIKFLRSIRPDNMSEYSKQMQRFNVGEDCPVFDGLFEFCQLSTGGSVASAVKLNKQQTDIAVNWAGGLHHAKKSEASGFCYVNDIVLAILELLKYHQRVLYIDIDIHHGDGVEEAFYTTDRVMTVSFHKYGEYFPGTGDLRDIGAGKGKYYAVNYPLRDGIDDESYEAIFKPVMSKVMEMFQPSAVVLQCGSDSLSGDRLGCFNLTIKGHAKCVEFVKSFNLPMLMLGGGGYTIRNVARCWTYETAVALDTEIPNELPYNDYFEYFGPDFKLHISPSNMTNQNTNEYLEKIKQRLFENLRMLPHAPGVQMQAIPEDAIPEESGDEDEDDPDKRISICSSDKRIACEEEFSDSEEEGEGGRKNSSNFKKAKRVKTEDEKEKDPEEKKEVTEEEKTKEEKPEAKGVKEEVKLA

Row | IC50 [1] | IC50 [6] | IC50 [7] | bioavailability [11] | Structure (SMILES) | IC50 [2] | IC50 [3] | IC50 [4] | IC50 [5] | Activity [8] | Activity [9] | Activity [10] | IC50 [12]
1 | 560 nM | – | – | – | O=C(/C=C/c1ccc(S(=O)(=O)n2ccc3ccncc32)cc1)NO | 1240 nM | 1670 nM | 1970 nM | 1920 nM | – | – | – | –
2 | 500 nM | – | – | – | O=C(/C=C/c1ccc(S(=O)(=O)n2ncc3ccccc32)cc1)NO | 1830 nM | 2790 nM | 3360 nM | 3340 nM | – | – | – | –
3 | 480 nM | 4850 nM | 280 nM | – | O=C(/C=C/c1cccc(S(=O)(=O)n2ccc3ccncc32)c1)NO | 610 nM | 560 nM | 1110 nM | 1210 nM | – | – | – | –
4 | 240 nM | – | – | – | O=C(/C=C/c1ccc(S(=O)(=O)n2ccc3cccnc32)cc1)NO | 870 nM | 910 nM | 1240 nM | 1010 nM | – | – | – | –

More lines, now with the values behind:

Row | Structure (SMILES) | IC50 [1] | IC50 [6] | IC50 [7] | bioavailability [11] | IC50 [2] | IC50 [3] | IC50 [4] | IC50 [5] | Activity [8] | Activity [9] | Activity [10] | IC50 [12]
5 | O=C(/C=C/c1cccc(S(=O)(=O)n2ccc3ccccc32)c1)NO | 510 nM | – | – | – | 2920 nM | 3010 nM | 4010 nM | 2470 nM | – | – | – | –
6 | O=C(/C=C/c1ccc(S(=O)(=O)N2CCc3cccnc32)cc1)NO | 850 nM | – | – | – | 1520 nM | 1980 nM | 3640 nM | 1730 nM | – | – | – | –
7 | O=C(/C=C/c1cccc(S(=O)(=O)n2ncc3ccccc32)c1)NO | 230 nM | – | – | – | 1260 nM | 1210 nM | 3210 nM | 1120 nM | – | – | – | –
8 | O=C(/C=C/c1cccc(S(=O)(=O)N2CCc3cccnc32)c1)NO | 600 nM | – | – | – | 1290 nM | 1820 nM | 4110 nM | 2040 nM | – | – | – | –
9 | O=C(CCCCCCC(=O)Nc1ccccc1)NO [VORINOSTAT] | – | – | – | 8.33% | – | 820 nM | – | – | inactive | Dose-dependent effect | tde | 1540 nM
